Reference: ChEMBL document CHEMBL1130101, “A virtual screening approach applied to the search for trypanothione reductase inhibitors” (J Med Chem, 1997)

What was measured:
[1] = target: Trypanothione reductase (Trypanosoma cruzi) (UniProt P28593); assay: Natural log of the value in (uM) of inhibition constant was tested against Trypanothione Reductase
[2] = target: Trypanothione reductase (Trypanosoma cruzi) (UniProt P28593); assay: Percent Inhibition of trypanothione reductase activity at 5.7 uM concentration
How it was run: (§1)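 TR-catalysed reduction of trypanothione disulfide; the reaction rate was measured without inhibitor (r0) and with inhibitor (rinh). Percent inhibition = (r0 − rinh)/r0 × 100. Measured percentages carry an error of about 10%.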

[3] = target: Trypanothione reductase (Trypanosoma cruzi) (UniProt P28593); assay: Percent Inhibition of trypanothione reductase activity at 57 uM concentration; how it was run: as §1
[4] = target: Trypanothione reductase (Trypanosoma cruzi) (UniProt P28593); assay: Percent Inhibition of trypanothione reductase activity at 28.5 uM concentration; how it was run: as §1

Chain of Trypanothione reductase (Trypanosoma cruzi) (P28593 whole entry, looked up): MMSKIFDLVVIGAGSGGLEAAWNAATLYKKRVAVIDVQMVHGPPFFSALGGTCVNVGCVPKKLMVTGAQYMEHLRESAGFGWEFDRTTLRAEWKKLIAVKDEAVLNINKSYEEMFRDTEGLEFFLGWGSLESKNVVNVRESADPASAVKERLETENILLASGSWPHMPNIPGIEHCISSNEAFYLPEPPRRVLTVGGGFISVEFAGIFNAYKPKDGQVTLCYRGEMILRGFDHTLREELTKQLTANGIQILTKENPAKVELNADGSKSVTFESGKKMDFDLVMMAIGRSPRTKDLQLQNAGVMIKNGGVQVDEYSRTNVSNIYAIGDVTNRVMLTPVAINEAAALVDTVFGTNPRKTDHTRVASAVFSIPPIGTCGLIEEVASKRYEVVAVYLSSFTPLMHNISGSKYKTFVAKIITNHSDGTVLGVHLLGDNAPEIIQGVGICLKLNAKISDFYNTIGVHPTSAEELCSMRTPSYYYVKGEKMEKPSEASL

Structure (SMILES) | Natural log of inhibition constant (Ki in uM) [1] | inhibition [2] [%] | inhibition [3] [%] | inhibition [4] [%]
Clc1ccc(Sc2ccccc2NCCN2CCCC2)cc1 | 5.08 |  |  | 
Clc1ccc(Sc2ccccc2)c(NCCCN2CCCCC2)c1 | 3.95 |  |  | 
NCCC1CCN(Cc2ccccc2)CC1 |  | 0 | 0 | 0
NCCCCNCCCNC(=O)CCc1ccc(O)c(O)c1 | 4.68 |  |  | 
Cc1ccc(Sc2ccc(F)cc2)c(NCCCN2CCN(C)CC2)c1 | 5.35 |  |  | 
CCN(CC)CCNc1cc(Cl)ccc1Sc1ccccc1 | 6.21 |  |  | 
Clc1ccc(C(c2ccccc2)N2CCNCC2)cc1 (stereo not drawn) |  | 0 | 40 | 30
CN(C)CCNc1cc(Cl)ccc1Sc1ccccc1 | 4.38 |  |  | 
Fc1ccc(C(CCCN2CCNCC2)c2ccc(F)cc2)cc1 |  | 0 | 18 | 9
COc1ccc(/C=C/C(=O)N2CCCN(CCCCN)C2)cc1 | 5.01 |  |  | 
Clc1ccc(Sc2ccccc2)c(NCCCN2CCCC2)c1 | 3.78 |  |  | 
NCCN(CCN)CCCNc1cc(Cl)ccc1Sc1ccccc1 | 1.5 |  |  | 
CN(C)CCNc1cc(Cl)ccc1Sc1ccc(Cl)cc1 | 3.91 |  |  | 
COc1ccc(/C=C/C(=O)NCCCNCCCCN)cc1 | 5.6 |  |  | 
CN1CCN(CCNc2ccccc2Sc2ccc(Cl)cc2)CC1 | 4.38 |  |  | 
CCN(CC)CCCNc1cc(Cl)ccc1Sc1ccccc1 | 3.74 |  |  | 
Cc1ccc(Sc2ccc(Cl)cc2NCCCN2CCN(C)CC2)cc1 | 3.33 |  |  | 
COc1ccc(CCC(=O)NCCCNCCCCN)cc1 | 5.82 |  |  | 
N#Cc1ccc(C2NCCc3c2[nH]c2ccccc32)cc1 (stereo not drawn) |  | 0 | 0 | 0
O=C(CCc1ccc(O)c(O)c1)NCCCCNCCCNC(=O)CCc1ccc(O)c(O)c1 | 2.01 |  |  | 
Cc1ccc(Sc2ccc(C)cc2NCCCN2CCN(C)CC2)cc1 | 4.38 |  |  | 
CN1CCN(CCCNc2cc(Cl)ccc2Sc2ccc(Cl)cc2)CC1 | 4.04 |  |  | 
CN(C)CCNc1ccccc1Sc1ccc(Cl)cc1 | 4.38 |  |  | 
CN(C)CCCC(CN)(c1ccccc1)c1ccccc1 |  | 0 | 36 | 9
NCCCNCCCCNCCCNC(=O)CCc1ccc(O)c(O)c1 | 4.44 |  |  | 
Clc1ccc(Sc2ccc(Cl)cc2NCCCN2CCCC2)cc1 | 4.06 |  |  | 

Structure (SMILES) | Natural log of inhibition constant (Ki in uM) [1] | inhibition [2] [%] | inhibition [3] [%] | inhibition [4] [%]
CC(=O)c1ccc(Sc2ccc(Cl)cc2NCCCN2CCN(C)CC2)cc1 | 2.94 |  |  | 
Cc1cc(-c2ccccc2)nnc1NCCN1CCOCC1 |  | 18 | 12 | 16
CN1CCN(CCCNc2cc(Cl)ccc2Sc2ccccc2)CC1 | 3.3 |  |  | 
COc1cc(CC2NCCc3c2[nH]c2ccccc32)ccc1O (stereo not drawn) |  | 0 | 27 | 13
CN1CCN(CCNc2cc(Cl)ccc2Sc2ccc(Cl)cc2)CC1 | 3.85 |  |  | 
Clc1ccc(Sc2ccccc2)c(NCCN2CCCC2)c1 | 4.34 |  |  | 
CN1CCN(CCCCNc2ccccc2Sc2cccc(NCCCCCNc3cccc(Sc4ccccc4NCCCCN4CCN(C)CC4)c3)c2)CC1 | 1 |  |  | 
COc1ccc(/C=C/C(=O)NCCCCN2CCCN(C(=O)/C=C/c3ccc(OC)cc3)C2)cc1 | 5.01 |  |  | 
C[C@@H]1CN(CCCn2c3ccccc3c3ccccc32)C[C@H](C)N1 |  | 10 | 23 | 15
c1ccc(Sc2ccccc2NCCCN2CCCC2)cc1 | 4.73 |  |  | 
CN1CCN(CCCNc2cc(Cl)ccc2Sc2cc(Cl)ccc2Cl)CC1 | 3.4 |  |  | 
CN(C)c1ccc(C(c2ccc(N(C)C)cc2)c2ccc(N(C)C)cc2)cc1 | 1.6 |  |  | 
Clc1ccc(Sc2ccc(Cl)cc2NCCN2CCCCC2)cc1 | 6.9 |  |  | 
Clc1ccc(Sc2ccc(Cl)cc2NCCCN2CCCCC2)cc1 | 4.09 |  |  | 
CNCCC=C1c2ccccc2CCc2ccccc21 |  | 0 | 25 | 0
Cc1cccc(C)c1OCC(O)CN1CCNCC1 (stereo not drawn) |  | 0 | 7 | 0
Clc1ccc(Sc2ccccc2)c(NCCN2CCCCC2)c1 | 6.55 |  |  | 
CN1CCN(CCCNc2cc(Cl)ccc2Sc2ccc(F)cc2)CC1 | 4.74 |  |  | 
Cc1ccc(Sc2ccccc2NCCCN2CCN(C)CC2)cc1 | 4.17 |  |  | 
NCc1ccccc1Sc1ccccc1CO |  | 0 | 31 | 0
NCCc1ccc(Oc2ccccc2)cc1 |  | 0 | 0 | 0
NCCNCCCNc1cc(Cl)ccc1Sc1ccccc1 | 3 |  |  | 
CCC(C)(C)c1ccc(OCCCCN)c(C(C)(C)CC)c1 |  | 0 | 0 | 0
CN1CCN(CCNc2cc(Cl)ccc2Sc2ccccc2)CC1 | 3.68 |  |  | 
NCCCNCCCNC1=C(c2c[nH]c3ccccc23)C(=O)NC1=O | 0.91 |  |  | 
O=C(/C=C/c1ccc(O)c(O)c1)NCCCNCCCCNCCCNC(=O)/C=C/c1ccc(O)c(O)c1 | 2.77 |  |  | 
